Published values collected from several papers.
≈ marks a conversion by molar mass, not a printed value.

Cc1ccccc1Cn1cc(-c2cccc(NC(=O)Nc3ccc(F)cc3)c2)nn1 — viability (Huh-7; cell growth or viability, CCK-8; 50 µM, 72 h): 12.5%
O=C(Nc1ccc(-c2cn(Cc3ccc(Cl)cc3)nn2)cc1)Nc1ccccc1Br — viability (Huh-7; cell growth or viability, CCK-8; 50 µM, 48 h): 80.2%
CN1CCN(c2ncc(-c3ccc4c(Nc5ncccn5)cnnc4c3)cn2)CC1 — EC50 (Trypanosoma cruzi; parasite growth; C2C12; intracellular, amastigote): > 10 µM
COc1ccc(NC(=O)Nc2ccc(-c3cn(Cc4cccc(Cl)c4)nn3)cc2)cc1 — IC50 (Huh-7; cell growth or viability, CCK-8; 72 h): > 50 µM
COc1ccc(Nc2cnnc3ccc(-c4ccc(N5CCN(C)CC5)cc4)cc23)nc1 — EC50 (Trypanosoma cruzi; parasite growth; C2C12; intracellular, amastigote): 1.7 µM
O=C(Cn1ccnc1[N+](=O)[O-])NCc1ccccc1 — IC50 (Trypanosoma cruzi; parasite growth; 24 h, trypomastigote): 1.04 µg/mL
Cc1ccc(C(C)C)c(OC2=C(Cl)C(=O)c3ccccc3C2=O)c1 — MIC (Alternaria alternata; microbial growth, broth dilution): 12 µg/mL (≈ 35.2 µM)
COc1ccc(NC(=O)NCc2cn(Cc3ccc(Br)cc3)nn2)cc1 — viability (Huh-7; cell growth or viability, CCK-8; 50 µM, 48 h): 87.2%
COc1ccc(Nc2cnnc3ccc(-c4cnc(N5CCN(C)CC5)nc4)cc23)cc1Cl — EC50 (Trypanosoma cruzi; parasite growth; C2C12; intracellular, amastigote): 5.7 µM
O=C(NCc1cn(Cc2ccc(Br)cc2)nn1)Nc1ccccc1Br — viability (Huh-7; cell growth or viability, CCK-8; 50 µM, 72 h): 72.9%
COc1ccc(NC(=O)Nc2cccc(-c3cn(Cc4ccc(Cl)cc4)nn3)c2)cc1 — IC50 (Huh-7; cell growth or viability, CCK-8; 72 h): 15.5 µM
O=C(Nc1cccc(-c2cn(Cc3ccc(Cl)cc3)nn2)c1)Nc1ccccc1Br — viability (Huh-7; cell growth or viability, CCK-8; 50 µM, 48 h): 53.1%
COc1ccc(Nc2cnnc3ccc(-c4cnc(N5CCCN(C)CC5)nc4)cc23)cc1Cl — EC50 (Trypanosoma cruzi; parasite growth; C2C12; intracellular, amastigote): 0.93 µM
COc1ccc(NC(=O)Nc2cccc(-c3cn(Cc4ccc(C)cc4)nn3)c2)cc1 — IC50 (Huh-7; cell growth or viability, CCK-8; 72 h): 19.3 µM
O=C(Nc1ccc(Cl)cc1)Nc1cccc(-c2cn(Cc3ccc(Cl)cc3)nn2)c1 — viability (Huh-7; cell growth or viability, CCK-8; 50 µM, 48 h): 84%
COc1ccc(NC(=O)Nc2cccc(-c3cn(Cc4cccc(Cl)c4)nn3)c2)cc1 — viability (Huh-7; cell growth or viability, CCK-8; 50 µM, 72 h): 10.8%
Cc1ccc(Nc2cnnc3ccc(-c4ccc(N5CCN(C)CC5)cc4)cc23)cn1 — EC50 (Trypanosoma cruzi; parasite growth; C2C12; intracellular, amastigote): 3.3 µM
O=C(Nc1ccc(Cl)cc1)Nc1ccc(-c2cn(Cc3ccc(Cl)cc3)nn2)cc1 — viability (Huh-7; cell growth or viability, CCK-8; 50 µM, 48 h): 83.6%
COc1ccc(NC(=O)NCc2cn(Cc3ccc(C)cc3)nn2)cc1 — IC50 (Huh-7; cell growth or viability, CCK-8; 72 h): > 50 µM
O=C(Nc1cccc(-c2cn(Cc3ccc(Br)cc3)nn2)c1)Nc1ccccc1Br — viability (Huh-7; cell growth or viability, CCK-8; 50 µM, 72 h): 10.8%
Cc1ccc(Nc2cnnc3ccc(-c4ccc(N5CCCN(C)CC5)cc4)cc23)cn1 — EC50 (Trypanosoma cruzi; parasite growth; C2C12; intracellular, amastigote): 6.1 µM
O=C(Nc1ccc(Cl)cc1)Nc1ccc(-c2cn(Cc3ccc(Br)cc3)nn2)cc1 — viability (Huh-7; cell growth or viability, CCK-8; 50 µM, 48 h): 98.4%
COc1ccc(Nc2cnnc3cc(-c4cnc(N5CCCN(C)CC5)nc4)ccc23)cc1Cl — EC50 (Trypanosoma cruzi; parasite growth; C2C12; intracellular, amastigote): 2 µM
